# Source: PubChem
# Sampled rows, rich in hits. Any-hit rate of the full collection: about 5.7%.
# SKKanGAS inh – inhibitors of SKKanGAS S. pyogenes growth in kanamycin (SK-promoter or general growth effect). BacTiter-Glo, 6 h. inhibition, % at 7.5 µM. 300,000 compounds, 1.3% hits;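 active = mean replicate score, as percent of positive control median, at least 50; inconclusive = mean below 50 but one replicate at or above 50; inactive = mean and every replicate below 50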;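 also: strain carries kanamycin resistance gene driven by streptokinase promoter and grows in 40 µg/ml kanamycin; loss of luminescence reflects streptokinase promoter inhibition or plain growth inhibition; 0% = median of DMSO wells and 100% = positive control at its reference dose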
# Calb FLC – C. albicans growth modulation with fluconazole; growth inhibition, % (no concentration beside the values); 300,000 compounds, 0.57% hits; C. albicans CaCi-2 (fluconazole-resistant clinical isolate) + fluconazole, Alamar Blue growth, 48 h;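 active = growth inhibition above about 58% in most replicates, limit read from the data, passing the limit was not always enough; inconclusive = exactly half the replicates above a set limit; inactive = most replicates below a set limit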;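 also: all wells also contain fluconazole at 8 µg/ml as a sub-toxic cotreatment; 0% = median of DMSO wells and 100% = median of geldanamycin control wells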
# T cruzi inh – blocks replication of Trypanosoma cruzi. T. cruzi beta-gal in NIH3T3, luminescence, 90 h. inhibition, % (concentration not given with the values). 300,000 compounds, 1.4% hits;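 active = mean inhibition across valid replicates above about 55%, limit read from the data; inconclusive = mean below that limit but half or more replicates reach it; inactive = mean below it, under half of replicates reach it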;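 also: signal also drops with host cell toxicity which is not excluded here; 0% = plate median of DMSO wells and 100% = zero luminescence signal; higher percent means less beta-gal luminescence so fewer parasites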
#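 System: NIH/3T3 fibroblasts plus reporter T. cruzi. Medium: DMEM plus 2% FBS. Probe or stimulus: 5000 reporter trypomastigotes per well. Compound: single 50 nL compound addition per well in DMSO. Incubation: co-culture of at least 90 h after 3 h attachment. Detection: GalScreen β-gal luminescence, detergent lysis, 60 min. Evaluation: parasite load inhibition, %.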
# CSC inhib – blocks cancer stem cells; cancer stem cell-like cells viability, luminescence; inhibition, % at 7.5 µM; AID 2717; 300,000 compounds, 1.1% hits; in the data active = inhibition above about 75%; inconclusive = no clear call, values can overlap the other calls; tested in HMLE shEcad cells
# Beta apoptosis – beta cell apoptosis inhibition | 300,000 compounds, 0.8% hits | protection from apoptosis, % (no concentration beside the values) | INS-1E cytokine-induced death, ATP luminescence, 48 h; percent of positive-control rescue, neutral wells zero;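 active = Every replicate reaches about 75%, or at least half do and their mean reaches it too, limit read from the data; inconclusive = At least half of replicates reach the limit but their mean does not; inactive = Under half of replicates reach the limit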;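 also: 0% = cytokine-treated negative control wells and 100% = positive control rescue; higher means more ATP so stronger rescue from cytokine killing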
# Mdm2-MdmX inh – disrupts the human Mdm2-MdmX interaction | O15151+Q00987 | SaOS-2 split-luciferase Mdm2/MdmX complementation, luminescence | inhibition, % at 8 µM | 330,000 compounds, 3% hits;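 active = inhibition of at least 50% at 8 µM in the primary screen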
# Target sequence (O15151 whole entry, looked up): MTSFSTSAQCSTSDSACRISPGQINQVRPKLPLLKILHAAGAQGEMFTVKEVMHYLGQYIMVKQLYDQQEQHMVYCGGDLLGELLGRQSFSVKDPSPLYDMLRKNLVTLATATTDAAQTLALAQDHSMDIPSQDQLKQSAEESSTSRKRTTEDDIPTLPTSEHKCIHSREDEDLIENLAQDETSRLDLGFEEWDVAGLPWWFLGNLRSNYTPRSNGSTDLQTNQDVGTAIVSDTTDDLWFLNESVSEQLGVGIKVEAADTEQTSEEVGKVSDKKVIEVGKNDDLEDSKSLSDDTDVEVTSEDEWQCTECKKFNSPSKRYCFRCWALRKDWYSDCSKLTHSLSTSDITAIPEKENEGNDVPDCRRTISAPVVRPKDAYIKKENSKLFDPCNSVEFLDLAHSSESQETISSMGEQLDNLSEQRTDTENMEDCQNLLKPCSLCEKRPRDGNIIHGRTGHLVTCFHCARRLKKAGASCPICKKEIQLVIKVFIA
# Target sequence (Q00987 whole entry, looked up): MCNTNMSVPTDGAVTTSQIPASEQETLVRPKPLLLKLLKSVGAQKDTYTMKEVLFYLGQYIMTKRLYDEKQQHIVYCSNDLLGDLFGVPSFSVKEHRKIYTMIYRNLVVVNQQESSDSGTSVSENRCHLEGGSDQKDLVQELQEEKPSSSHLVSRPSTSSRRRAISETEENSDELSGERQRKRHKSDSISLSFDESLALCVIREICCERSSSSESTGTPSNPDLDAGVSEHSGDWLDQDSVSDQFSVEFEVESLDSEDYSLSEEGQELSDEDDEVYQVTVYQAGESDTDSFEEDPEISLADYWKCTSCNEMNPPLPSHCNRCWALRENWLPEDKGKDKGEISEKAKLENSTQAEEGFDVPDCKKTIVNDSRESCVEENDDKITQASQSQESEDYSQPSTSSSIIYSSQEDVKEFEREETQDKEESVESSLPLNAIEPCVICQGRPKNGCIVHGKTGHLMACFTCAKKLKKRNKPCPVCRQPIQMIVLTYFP
# Mdm2-MdmX conf – human Mdm2/MdmX binding inhibition, confirmed | luminescent assay | 10,000 compounds, 55% hits | AID 489028 | inhibition, % at 8 µM | shares compounds with Mdm2-MdmX inh; in the data active = inhibition above about 40%
# FLuc counter – inhibits full-length luciferase, flagging false Mdm2/MdmX hits; shares compounds with Mdm2-MdmX inh; SaOS-2 full-length luciferase counterscreen, luminescence; 6,200 compounds, 77% hits; inhibition, % at 8 µM; AID 504607;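 active = mean inhibition at 8 µM reaching about 37%, which flags the compound as non-specific, limit read from the data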;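 also: p53-null SaOS-2 cells with luciferase driven by a doxycycline-inducible promoter; compound on cells about two nights before reading with doxycycline added after day one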
# * marks the source's active call; other numbers are inactive results; ? = inconclusive; nt = no result shown.
SMILES,SKKanGAS inh,Calb FLC,T cruzi inh,CSC inhib,Beta apoptosis,Mdm2-MdmX inh,Mdm2-MdmX conf,others
C=CCN1C(=O)CSc2ccc(C(=O)NCc3ccc(F)cc3)cc21,-2,-4,5,-4,0,11,nt,
CCS(=O)(=O)N1CCN(Cc2c[nH]c3ccccc23)CC1,0,-7,-9,-3,-6,13,nt,
CC(C)Oc1ccccc1C1CC(=O)Nc2cc3c(cc21)OCO3 (stereo not given),-15,-2,31,54,34,70*,61*,FLuc counter=84*
CCCCCCCCCCOC(=O)Cn1c(COc2cccc(C)c2)[n+](C)c2ccccc21,101*,49,58*,169*,99*,86*,71*,FLuc counter=25
COc1cccc(C(=O)NCCS(=O)(=O)N2CC(C)CC(C)C2)c1 (stereo not given),-4,-5,-11,-5,-1,16,nt,
CC(=O)Oc1cc2c(C(=O)NCCCN3CCOCC3)c(C)oc2c2ccccc12,9,-2,-4,-16,nt,51*,12,
CC(Oc1cccc([N+](=O)[O-])c1)C(=O)NCCC1=CCCCC1 (stereo not given),nt,nt,nt,-16,0,25,nt,
Cc1ccc2nc(N(CCCN(C)C)C(=O)c3ccc4c(c3)CCCC4)sc2c1,8,2,44,-6,-1,51*,23,
COc1cc(/C=C(/C#N)c2nc3ccccc3[nH]2)ccc1Oc1ncccc1[N+](=O)[O-],20,-10,38,9,11,68*,26,
Cc1ccc(C(C(=O)NC2CCCC2)N(CCCO)C(=O)Cn2nnc(-c3ccc(C)o3)n2)cc1 (stereo not given),0,-17,6,-1,-7,-12,nt,
CCOc1ccc(CCNC(=O)CS(=O)Cc2nc(-c3ccc(OC)cc3)oc2C)cc1OCC (stereo not given),-3,1,10,-15,-2,-10,nt,
Cc1ccc(-c2cc(C(=O)NCCCN3CCOCC3)c3ccc(Cl)c(C)c3n2)cc1,11,18,40,26,33,50*,42*,FLuc counter=75*
CCCCCCN[C@H]1CCC2C3CC=C4C[C@@H](O)CC[C@]4(C)C3CC[C@@]21C (stereo not given in full),nt,nt,nt,62,8,35,nt,
CNC[C@@H](Cc1ccccc1)NC[C@@H](CC1CCCCC1)NCCCc1ccccc1,64*,79*,41,111*,110*,98*,100*,FLuc counter=52*
COc1ccccc1OCC(O)Cn1c(=N)n(Cc2ccccc2)c2ccccc21 (stereo not given),-1,5,37,8,32,39,nt,
CCOc1cccc(CN2CCC(Oc3ccc(C(=O)NCc4ccccn4)cc3)CC2)c1,9,5,-1,-7,-3,21,nt,
COc1ccccc1NS(=O)(=O)c1cccc(C(=O)N/N=C/c2ccc([N+](=O)[O-])o2)c1,nt,nt,nt,nt,nt,11,nt,
CC(C)C1CC(CCNCc2ccc(N(C)C)cc2)(c2ccccc2)CCO1 (stereo not given),5,-5,30,-30,2,34,nt,
Cc1cccc(OCCN2CSC(=S)N(C)C2)c1,0,-1,11,58,1,36,nt,
O=C(CCCc1cccs1)Nc1nc(-c2ccc(F)cc2)cs1,8,-6,-1,-7,1,1,nt,
CCOC(=O)c1ccc(N2C(=O)c3n[nH]c(-c4ccco4)c3C2c2ccc([N+](=O)[O-])cc2)cc1 (stereo not given),32,5,36,42,19,43,nt,
O=[N+]([O-])c1ccc2nc(NS(=O)(=O)c3ccc(F)cc3)sc2c1,1,5,-17,10,-4,-14,nt,
N#Cc1ccc(NC(=O)Nc2ccc(Cl)cc2)cc1,55*,53,71*,nt,105*,85*,88*,FLuc counter=45*
COc1cc(C(CCN2CCCC2)c2c(OC)cc(OC)c3c(-c4ccccc4)cc(=O)oc23)cc(OC)c1OC (stereo not given),8,-15,58*,-11,-1,78*,32,
COc1ccc2nc(N=Nc3ccc(O)c4ccccc34)sc2c1,-9,-5,49,92*,?,66*,78*,FLuc counter=35
SMILES,SKKanGAS inh,Calb FLC,T cruzi inh,CSC inhib,Beta apoptosis,Mdm2-MdmX inh,Mdm2-MdmX conf,others
CCCCN(C(=O)c1ccc([N+](=O)[O-])s1)c1c(N)n(CC(C)C)c(=O)[nH]c1=O,-8,-1,8,-3,nt,4,nt,
CCCC[C@@H]1CNCCN1CCc1cccc2ccccc12,3,-6,28,5,1,21,nt,
COc1ccccc1CNS(=O)(=O)c1ccc(-c2cnc(C3CC3)o2)cc1,-3,18,-12,65,19,54*,55*,FLuc counter=66*
Cc1ccc(C(=O)/C=C/c2ccc(F)cc2)o1,3,25,0,6,nt,8,nt,
COc1cc(-c2nnc3sc(C4CCCCC4)nn23)cc(OC)c1OC,-10,4,22,7,9,57*,27,
C#Cc1ccc(CN2CCC(Oc3ccc(C(=O)NCc4ccccn4)cc3)CC2)cc1,14,-16,7,-5,-10,30,nt,
COc1ccc(S(=O)(=O)N2CCCCCC2)cc1C(=O)N(C)Cc1ccc(F)cc1,-12,1,26,8,-6,3,nt,
CCN(CC)c1ccc(C(=O)NN)cc1,-1,42,-9,13,-3,-8,nt,
Nc1ncnc2c1C(c1ccccc1)c1c(ccc3ccccc13)O2 (stereo not given),nt,nt,nt,nt,0,88*,53*,FLuc counter=63*
COc1cccc(/C=N/Nc2ccc([N+](=O)[O-])cn2)c1O,104*,97*,25,123*,119*,93*,91*,FLuc counter=53*
CCN1C(=O)C2(Nc3ccccc3-c3nc4ccccc4n32)c2cc(OC)ccc21 (stereo not given),0,-9,22,0,-2,66*,96*,FLuc counter=24
O=C(CSc1nc2c(oc3ccccc32)c(=O)n1CC1CCCO1)NCc1ccccc1 (stereo not given),-8,14,1,-7,13,66*,17,
O=C(CSc1nnnn1-c1ccccc1)Nc1nsc(-c2ccccc2)n1,-7,15,-5,1,-8,84*,81*,FLuc counter=28
CCN1CCN(Cc2ccc(NC(=O)c3ccc(C)c(NC(=O)c4csc(-c5ccncc5)n4)c3)cc2C(F)(F)F)CC1,9,21,46,-16,1,46,nt,
CC(C)(C)C(=O)NC(=S)Nc1ccc(Cc2ccncc2)cc1,-7,8,-14,50,2,15,nt,
O=C1[C@H]2[C@@H](c3ccc(F)cc3)N3C(=O)N(c4ccc(Br)cc4)C(=O)[C@@]3(Cc3ccccc3)[C@H]2C(=O)N1C1CCCCC1,8,5,20,8,13,84*,94*,FLuc counter=27
CCC1CCCCN1CCCNC(=O)c1ccc(CS(=O)(=O)Cc2ccc(Cl)cc2)o1 (stereo not given),-2,-7,12,-1,0,19,nt,
